From ChEMBL document CHEMBL4732206, “Novel diaryl-2H-azirines: Antitumor hybrids for dual-targeting tubulin and DNA” (Eur J Med Chem, 2021)
Active and inactive are the calls of the source. The rule behind the calls is not given here.

Experiments:
[1] = Inhibition of pig brain tubulin polymerization by spectrophotometry; design: species or system Sus scrofa
Tubulin (Homo sapiens) [2] = target: T1, Tubulin (Homo sapiens) (UniProt P68371+Q9H4B7+P0DPH7+P68366+Q13509+Q71U36+P04350+Q3ZCM7+P07437+P68363+Q9BQE3+Q6PEY2+Q13885+Q9BVA1+Q9BUF5); assay: Inhibition of tubulin polymerization in human HeLa cells assessed as disorganisation of microtubule at 100 to 200 nM incubated for overnight by DAPI staining based immunofluorescence assay; type: cell-based; conditions: dose 100-200 nM
How it was run: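 HeLa cells were exposed overnight to a range of compound concentrations, with DMSO as the negative control. Cells were fixed in methanol, permeabilised with 0.1% Triton X-100 and blocked in 3% BSA for 1 h. They were probed with anti-α-tubulin monoclonal antibody overnight at 4 °C, then an Alexa 488 secondary antibody. Nuclei were stained with DAPI for 10 min at room temperature, and cells were imaged by confocal fluorescence microscopy.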

Tubulin (Homo sapiens) [3] = target: T1, Tubulin (Homo sapiens); assay: Inhibition of tubulin polymerization in human HeLa cells assessed as shrink in cell border at 100 to 200 nM incubated for overnight by DAPI staining based immunofluorescence assay; conditions: dose 100-200 nM
How it was run: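 HeLa cells were treated overnight with a range of concentrations or DMSO. Cells were fixed in methanol, permeabilized with 0.1% Triton X-100 and blocked in 3% BSA for 1 h. They were stained with α-tubulin monoclonal antibody overnight at 4 °C, then Alexa 488 secondary antibody, with DAPI counterstain for 10 min. Images were taken by confocal microscopy.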

Jurkat [4] = assay: Induction of DNA damage in human Jurkat cells assessed as increase in DNA lesion incubated for 48 hrs by comet assay; type: functional, cell-based; conditions: dose 100-400 nM
How it was run: (§1)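 Jurkat cells were exposed to graded concentrations, MMC 200 nM positive control or DMSO for 48 h at 37 °C, with work done in darkness. Cells were embedded in LM agarose on comet slides and lysed for 2 h at 4 °C. Slides were unwound in 1 mM EDTA/200 mM NaOH for 30 min, electrophoresed at 25 V for 15 min, stained with ethidium bromide and imaged by fluorescence microscopy. Tail moment was scored.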

HeLa [5] = assay: Induction of apoptosis in human HeLa cells assessed as viable cells at 1 uM incubated for 48 hrs by annexin-V-FITC and PI staining based flow cytometry analysis (reference value: 97.34 %); type: functional; conditions: read-out: Activity
HeLa [6] = assay: Induction of apoptosis in human HeLa cells assessed as viable cells at 4 uM incubated for 48 hrs by annexin-V-FITC and PI staining based flow cytometry analysis (reference value: 97.34 %); type: functional; conditions: read-out: Activity
HeLa [7] = assay: Induction of apoptosis in human HeLa cells assessed as early apoptotic cells at 4 uM incubated for 48 hrs by annexin-V-FITC and PI staining based flow cytometry analysis (reference value: 2.25 %); type: functional
HeLa [8] = assay: Induction of apoptosis in human HeLa cells assessed as necrotic cells at 8 uM incubated for 48 hrs by annexin-V-FITC and PI staining based flow cytometry analysis (reference value: 0.18 %); type: functional
HUVEC = assay: Antiangiogenic activity in HUVEC assessed as disruption of capillary structure incubated for 12 hrs by matrigel-based microscopic analysis; type: functional, cell-based; conditions: Homo sapiens, dose 75-150 nM
How it was run: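 Matrigel polymerized at 37 °C for 2 h, then HUVECs in DMEM were seeded on it. Cells were treated with a range of compound concentrations or DMSO vehicle for 12 h at 37 °C. Capillary-like tubes were photographed through an inverted microscope.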

A2780 = assay: Antitumor activity against human A2780 cells xenografted in Balb/c mouse assessed as reduction in tumor weight at 25 to 50 mg/kg administered every two days; type: functional, organism-based; conditions: dose 25-50 mg/kg
How it was run: (§2)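 Nude mice carried A2780 cells implanted in PBS in the right flank. When tumors reached 100 mm³, mice were randomized into four groups (n = 10): vehicle, 25 or 50 mg/kg test compound, and PTX 10 mg/kg. Dosing was every two days; vehicle was 10% castor oil and 10% DMSO in PBS. Volume (π/6 × length × width²) and body weight were measured by caliper and scale at each dose. Tumors were excised and weighed at the end.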

[9] = Toxicity in Balb/c mouse xenografted with human A2780 cells assessed as effect on body weight at 25 to 50 mg/kg administered every two days; type: organism-based; conditions: in vivo, dose 25-50 mg/kg; how it was run: as §2
[10] = Toxicity in Balb/c mouse xenografted with human A2780 cells assessed as adverse effect at 25 to 50 mg/kg administered every two days; type: organism-based; conditions: in vivo, dose 25-50 mg/kg
Jurkat [11] = assay: Induction of DNA damage in human Jurkat cells assessed as increase in tail moment at 100 to 400 nM incubated for 48 hrs by comet assay; type: functional, cell-based; conditions: dose 100-400 nM; how it was run: as §1

SMILES: COc1ccc(C2N=C2c2cc(OC)c(OC)c(OC)c2)cc1F (stereo not drawn)
- IC50 [1]: 3.3 µM
- inhibition (Tubulin (Homo sapiens) [2]): Active
- inhibition (Tubulin (Homo sapiens) [3]): Active
- Activity (Jurkat [4]): Dose-dependent effect
- viability at 1 µM (HeLa [5]): 95.5%
- viability at 4 µM (HeLa [6]): 63.5%
- Activity (HeLa [7]): 28.43%
- Activity (HeLa [8]): 2.14%
- Activity (HUVEC): Dose-dependent effect
- Activity (A2780): Active
- Activity [9]: Non-Toxic
- Activity [10]: Non-Toxic
- Activity (Jurkat [11]): Active
